# Measured values published in ChEMBL document CHEMBL5724801, “EUbOPEN Chemogenomics Library - Multiplex” (2024).
# “And” between values parts separate entries of the source, which are not always exact repeats. Identical values can stand only once.
# System: HEK-293T
# Assay: Multiplex assay against HEK293T
# Type: toxicity, cell-based
# Conditions: human
# Method in brief: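 Live cells were stained at seeding with Hoechst33342, BioTracker Green Microtubule Cytoskeleton Dye, MitoTracker Red and Annexin V Alexa Fluor 680, then imaged on a CQ1 microscope at 37°C and 5% CO2 after compound addition. CellPathfinder machine-learning gating split cells into Hoechst high-intensity objects or normal cells. Normal cells were split into healthy, pyknosed or fragmented nuclei, and pyknosed cells into mitotic or apoptotic. Tubulin, mitochondrial-mass and membrane-permeability phenotypes are per cents of healthy-nucleus cells.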
# [1] = 12 h, 1 µM, compound concentration 1 uM
# [2] = 12 h, 10 µM, compound concentration 10 uM
# [3] = 24 h, 1 µM, compound concentration 1 uM
# [4] = 24 h, 10 µM, compound concentration 10 uM
# [5] = 48 h, 1 µM, compound concentration 1 uM
# [6] = 48 h, 10 µM, compound concentration 10 uM
smiles,measurement,setting,value
Cc1c(CC(=O)O)c2cccnc2n1Cc1ccc(S(C)(=O)=O)cc1C(F)(F)F [FEVIPIPRANT],Population Apoptotic (%),[1],27% and 41%
same,Population Fragmented Nuclei (%),[1],6% and 7%
same,Population Healthy Nuclei (%),[1],83% and 79%
same,Population Hoechst High Intensity Objects (%),[1],5% and 7%
same,Population Membrane Permeable-Phenotype (%),[1],0%
same,Population Mitochondria Different-Phenotype (%),[1],32% and 52%
same,Population Mitotic Cells (%),[1],72% and 58%
same,Population Normal (%),[1],94% and 92%
same,Population Pyknosed Nuclei (%),[1],9% and 12%
same,Population Tubulin-Different-Phenotype (%),[1],22% and 16%
same,Total Cell Count,[1],471 and 370
same,Population Apoptotic (%),[2],33% and 52%
same,Population Fragmented Nuclei (%),[2],5% and 11%
same,Population Healthy Nuclei (%),[2],80% and 75%
same,Population Hoechst High Intensity Objects (%),[2],6% and 10%
same,Population Membrane Permeable-Phenotype (%),[2],0%
same,Population Mitochondria Different-Phenotype (%),[2],46% and 66%
same,Population Mitotic Cells (%),[2],66% and 47%
same,Population Normal (%),[2],93% and 89%
same,Population Pyknosed Nuclei (%),[2],13% and 12%
same,Population Tubulin-Different-Phenotype (%),[2],29% and 32%
same,Total Cell Count,[2],417 and 303
same,Population Apoptotic (%),[3],22% and 43%
same,Population Fragmented Nuclei (%),[3],8% and 7%
same,Population Healthy Nuclei (%),[3],81% and 82%
same,Population Hoechst High Intensity Objects (%),[3],3% and 4%
same,Population Membrane Permeable-Phenotype (%),[3],1% and 0%
same,Population Mitochondria Different-Phenotype (%),[3],18% and 37%
same,Population Mitotic Cells (%),[3],77% and 56%
same,Population Normal (%),[3],96% and 95%
same,Population Pyknosed Nuclei (%),[3],10%
same,Population Tubulin-Different-Phenotype (%),[3],18% and 14%
same,Total Cell Count,[3],637 and 457
same,Population Apoptotic (%),[4],33% and 50%
same,Population Fragmented Nuclei (%),[4],8% and 9%
same,Population Healthy Nuclei (%),[4],80% and 81%
same,Population Hoechst High Intensity Objects (%),[4],5% and 11%
same,Population Membrane Permeable-Phenotype (%),[4],0%
same,Population Mitochondria Different-Phenotype (%),[4],31% and 44%
same,Population Mitotic Cells (%),[4],66% and 50%
same,Population Normal (%),[4],94% and 88%
same,Population Pyknosed Nuclei (%),[4],10% and 8%
same,Population Tubulin-Different-Phenotype (%),[4],20%
same,Total Cell Count,[4],499 and 334
same,Population Apoptotic (%),[5],16% and 20%
same,Population Fragmented Nuclei (%),[5],13% and 11%
same,Population Healthy Nuclei (%),[5],79% and 82%
same,Population Hoechst High Intensity Objects (%),[5],1% and 2%
same,Population Membrane Permeable-Phenotype (%),[5],2% and 0%
same,Population Mitochondria Different-Phenotype (%),[5],12% and 16%
same,Population Mitotic Cells (%),[5],83% and 79%
same,Population Normal (%),[5],98% and 97%
same,Population Pyknosed Nuclei (%),[5],7% and 6%
same,Population Tubulin-Different-Phenotype (%),[5],12% and 10%
same,Total Cell Count,[5],1065 and 713
same,Population Apoptotic (%),[6],29% and 45%
same,Population Fragmented Nuclei (%),[6],14%
same,Population Healthy Nuclei (%),[6],78% and 77%
same,Population Hoechst High Intensity Objects (%),[6],4% and 7%
same,Population Membrane Permeable-Phenotype (%),[6],0% and 1%
same,Population Mitochondria Different-Phenotype (%),[6],24% and 22%
same,Population Mitotic Cells (%),[6],70% and 55%
same,Population Normal (%),[6],95% and 92%
same,Population Pyknosed Nuclei (%),[6],7% and 8%
same,Population Tubulin-Different-Phenotype (%),[6],14% and 17%
same,Total Cell Count,[6],794 and 491
COc1ccc2[nH]c(I)c(CCNC(C)=O)c2c1 [IODOMELATONIN],Population Apoptotic (%),[1],42% and 59%
same,Population Fragmented Nuclei (%),[1],4% and 5%
same,Population Healthy Nuclei (%),[1],80% and 84%
same,Population Hoechst High Intensity Objects (%),[1],5% and 7%
same,Population Membrane Permeable-Phenotype (%),[1],1% and 0%
same,Population Mitochondria Different-Phenotype (%),[1],43% and 64%
same,Population Mitotic Cells (%),[1],57% and 40%
same,Population Normal (%),[1],94% and 92%
same,Population Pyknosed Nuclei (%),[1],14% and 10%
same,Population Tubulin-Different-Phenotype (%),[1],35% and 32%
same,Total Cell Count,[1],388 and 400
same,Population Apoptotic (%),[2],38% and 46%
same,Population Fragmented Nuclei (%),[2],11% and 8%
same,Population Healthy Nuclei (%),[2],77%
same,Population Hoechst High Intensity Objects (%),[2],8% and 12%
same,Population Membrane Permeable-Phenotype (%),[2],0%
same,Population Mitochondria Different-Phenotype (%),[2],52% and 62%
same,Population Mitotic Cells (%),[2],61% and 53%
same,Population Normal (%),[2],91% and 87%
same,Population Pyknosed Nuclei (%),[2],10% and 14%
same,Population Tubulin-Different-Phenotype (%),[2],29% and 25%
same,Total Cell Count,[2],445 and 316
same,Population Apoptotic (%),[3],38% and 44%
same,Population Fragmented Nuclei (%),[3],8% and 9%
same,Population Healthy Nuclei (%),[3],80% and 78%
same,Population Hoechst High Intensity Objects (%),[3],3% and 8%
same,Population Membrane Permeable-Phenotype (%),[3],1% and 0%
same,Population Mitochondria Different-Phenotype (%),[3],24% and 37%
same,Population Mitotic Cells (%),[3],61% and 55%
same,Population Normal (%),[3],96% and 91%
same,Population Pyknosed Nuclei (%),[3],11%
same,Population Tubulin-Different-Phenotype (%),[3],23% and 14%
same,Total Cell Count,[3],511 and 497
same,Population Apoptotic (%),[4],32% and 40%
same,Population Fragmented Nuclei (%),[4],11% and 5%
same,Population Healthy Nuclei (%),[4],77% and 81%
same,Population Hoechst High Intensity Objects (%),[4],5% and 9%
same,Population Membrane Permeable-Phenotype (%),[4],1% and 0%
same,Population Mitochondria Different-Phenotype (%),[4],31% and 48%
same,Population Mitotic Cells (%),[4],67% and 59%
same,Population Normal (%),[4],94% and 90%
same,Population Pyknosed Nuclei (%),[4],10% and 12%
same,Population Tubulin-Different-Phenotype (%),[4],25% and 21%
same,Total Cell Count,[4],568 and 360
same,Population Apoptotic (%),[5],26% and 31%
same,Population Fragmented Nuclei (%),[5],12%
same,Population Healthy Nuclei (%),[5],79%
same,Population Hoechst High Intensity Objects (%),[5],4% and 5%
same,Population Membrane Permeable-Phenotype (%),[5],1%
same,Population Mitochondria Different-Phenotype (%),[5],19% and 22%
same,Population Mitotic Cells (%),[5],73% and 68%
same,Population Normal (%),[5],95% and 94%
same,Population Pyknosed Nuclei (%),[5],7% and 8%
same,Population Tubulin-Different-Phenotype (%),[5],16% and 14%
same,Total Cell Count,[5],770 and 622
same,Population Apoptotic (%),[6],23% and 25%
same,Population Fragmented Nuclei (%),[6],16% and 15%
same,Population Healthy Nuclei (%),[6],77% and 75%
same,Population Hoechst High Intensity Objects (%),[6],1% and 2%
same,Population Membrane Permeable-Phenotype (%),[6],1% and 0%
same,Population Mitochondria Different-Phenotype (%),[6],16% and 24%
same,Population Mitotic Cells (%),[6],76% and 74%
same,Population Normal (%),[6],98% and 97%
same,Population Pyknosed Nuclei (%),[6],5% and 9%
same,Population Tubulin-Different-Phenotype (%),[6],11% and 16%
same,Total Cell Count,[6],860 and 613
